For one series, the system named is MV4-11. Nature of the series: Cytotoxicity against human MV4-11 cells incubated for 72 hrs by MTT assay. The series is classed as functional, cell-based. The settings on record: MV4-11, 72 h. Put shortly:
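Leukemia cells were grown with 10% FBS at 37 °C in 5% CO₂; MV4-11 was kept in IMDM. Cells were seeded at 1–4 × 10⁴ per well, and an equal volume of medium containing increasing inhibitor concentrations was added. MTT was added for 2–4 h, formazan was dissolved in DMSO, and OD was read at 570 nm to derive IC50.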
Background: Tetrazolium assays rely on reduction of a dye to a coloured formazan, in cell work by metabolically active cells.

Series [1] is described as follows: Solubility in EtOH solution. The series is classed as physicochemical.
The nature of series [2]: Solubility in MeOH solution. It is filed as physicochemical.
Series [3] is described as follows: Solubility in PBS solution. The series is classed as physicochemical.
Series [4] can be described thus: Solubility in water. The series is classed as physicochemical.

pIC50: −log10 of the molar value. Values after ≈ are worked out from the molar mass of the structure shown.

Take `CC(C)(C)c1cc(NC(=O)Nc2ccc(-c3nc4ccccc4o3)cc2)no1`: the pIC50 in the series on MV4-11 is 7.08. For the compound `CC(C)(C)c1cc(NC(=O)Nc2ccc(-c3cn4c(Cl)cccc4n3)cc2)no1`, the negative-log IC50 (pIC50) in the series on MV4-11 was 7.25. On to `Cc1ccn2cc(-c3ccc(NC(=O)Nc4cc(C(C)(C)C)on4)cc3)nc2c1`, for which the solubility came to 3340 µg/mL (≈ 8.58 mM) in series [1] and 6830 µg/mL (≈ 17.5 mM) in series [2]. The compound also had a pIC50 in the series with MV4-11 of 9.10. Turning to `CC(C)(C)c1cc(NC(=O)Nc2ccc(-c3cn4cccnc4n3)cc2)no1`, the pIC50 in the series with MV4-11 was 6.77. As to `CC(C)(C)c1cc(NC(=O)Nc2ccc(-c3cn4cccc(C(F)(F)F)c4n3)cc2)no1`, the pIC50 in the series with MV4-11 was < 6.05.

In the series with MV4-11, `Cc1cccn2cc(-c3ccc(NC(=O)Nc4cc(C(C)(C)C)on4)cc3)nc12` had a negative-log IC50 (pIC50) of 6.60. In the series with MV4-11, `CC(=O)Oc1ccn2cc(-c3ccc(NC(=O)Nc4cc(C(C)(C)C)on4)cc3)nc2c1` had a pIC50 of 7.53. `Cc1ccc2nc(-c3ccc(NC(=O)Nc4cc(C(C)(C)C)on4)cc3)cn2c1` had a pIC50 with MV4-11 of 8.39. Regarding `CC(C)(C)c1cc(NC(=O)Nc2ccc(-c3cn4ccccc4n3)cc2)no1`, the figures for the solubility in series [1] and in series [2] were 4070 µg/mL (≈ 10.8 mM) and 5280 µg/mL (≈ 14.1 mM), respectively. The compound also showed a negative logarithm of the IC50 (pIC50) with MV4-11 of 8.51. The compound `CC(C)(C)c1cc(NC(=O)Nc2ccc(-c3cn4ccc(Br)cc4n3)cc2)no1` gave a pIC50 with MV4-11 of 8.02.

The compound `CC(C)(C)c1cc(NC(=O)Nc2ccc(-c3cn4ccc(Cl)cc4n3)cc2)no1` gave a pIC50 in the series with MV4-11 of 8.23. This pIC50 lies 0.21 log units higher than the previous one.

Compound `CC(C)(C)c1cc(NC(=O)Nc2ccc(-c3cn4cc(F)ccc4n3)cc2)no1` gave a pIC50 in the series with MV4-11 of 7.68. This pIC50 is 0.55 log units lower than that of the compound before. As for `CC(C)(C)c1cc(NC(=O)Nc2ccc(-c3nc4ccccc4s3)cc2)no1`, the negative-log IC50 (pIC50) in the series with MV4-11 was 6.76. Against the preceding compound, the pIC50 is 0.92 log units lower. On the same count and under the same terms, next, `CC(C)(C)c1cc(NC(=O)Nc2ccc(-c3cn4ccncc4n3)cc2)no1`: 7.35; `CC(C)(C)c1cc(NC(=O)Nc2ccc(-c3cn4cc(Cl)ccc4n3)cc2)no1`: 7.61; `C#Cc1ccc2nc(-c3ccc(NC(=O)Nc4cc(C(C)(C)C)on4)cc3)cn2c1`: 8.06. `CCOc1ccn2cc(-c3ccc(NC(=O)Nc4cc(C(C)(C)C)on4)cc3)nc2c1` gave a negative-log IC50 (pIC50) in the series on MV4-11 of 7.94. The same measure, in the same setting: next, `CC(C)(C)c1cc(NC(=O)Nc2ccc(-c3cn4cccc(Cl)c4n3)cc2)no1`: 6.45. The compound `CC(C)(C)c1cc(NC(=O)Nc2ccc(-c3cn4cc(I)ccc4n3)cc2)no1` had a negative-log IC50 (pIC50) with MV4-11 of 7.01. In turn, `Cc1cccc2nc(-c3ccc(NC(=O)Nc4cc(C(C)(C)C)on4)cc3)cn12` gave a negative-log IC50 (pIC50) in the series on MV4-11 of 7.69. Against the preceding compound, the pIC50 is 0.68 log units higher. `CC(C)(C)c1cc(NC(=O)Nc2ccc(-c3cn4c(n3)sc3cc(OCCN5CCOCC5)ccc34)cc2)no1` [QUIZARTINIB] showed a pIC50 in the series on MV4-11 of 9.17. Compared with the last compound, the pIC50 is 1.48 log units higher. In turn, `CC(C)(C)c1cc(NC(=O)Nc2ccc(-c3cn4cc(C5CC5)ccc4n3)cc2)no1` had a negative-log IC50 (pIC50) in the series with MV4-11 of 7.80. Still for that read-out and setting: next, `CC(C)(C)c1cc(NC(=O)Nc2ccc(-c3cc4ccccc4o3)cc2)no1`: 6.71; `CC(C)(C)c1cc(NC(=O)Nc2ccc(-c3cn4cc(Br)ccc4n3)cc2)no1`: 7.35. The compound `CC(C)(C)c1cc(NC(=O)Nc2ccc(-c3cn4ncccc4n3)cc2)no1` had a pIC50 in the series with MV4-11 of 7.23. In the case of `C#Cc1ccn2cc(-c3ccc(NC(=O)Nc4cc(C(C)(C)C)on4)cc3)nc2c1`, the solubility worked out at 4100 µg/mL (≈ 10.3 mM) in series [1], 10.2 µg/mL (≈ 0.0255 mM) in series [3], 26.7 µg/mL (≈ 0.0668 mM) in series [4] and 5840 µg/mL (≈ 14.6 mM) in series [2]. In the series on MV4-11, the negative-log IC50 (pIC50) is 8.46. Consider `CC(C)(C)c1cc(NC(=O)Nc2ccc(-c3cc4ccccc4s3)cc2)no1`, for which the pIC50 in the series on MV4-11 is < 6.05.

As to `CC(C)(C)c1cc(NC(=O)Nc2ccc(-c3cn4cccc(F)c4n3)cc2)no1`, the pIC50 in the series with MV4-11 was 7.91.

Usually pIC50 stands for the negative decadic logarithm of the IC50, by convention in mol/L. The low end stands for a large IC50, the high end for a small IC50. For orientation: solubility means the dissolved amount per volume that the medium holds.

The values above are taken from ChEMBL document CHEMBL3593173, “Discovery of novel N-(5-(tert-butyl)isoxazol-3-yl)-N'-phenylurea analogs as potent FLT3 inhibitors and evaluation of their activity against acute myeloid leukemia in vitro and in vivo” (Bioorg Med Chem, 2015).
